# Measurements published in ChEMBL document CHEMBL1138158, “Synthesis, pharmacology, and structure-activity relationships of novel imidazolones and pyrrolones as modulators of GABAA receptors” (J Med Chem, 2006).
# What was measured:
# [1] = Partition coefficient of the compound, log P; type: physicochemical; settings: octanol/water
# Summary of the method: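 Experimental 1-octanol/water partition coefficient.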
# [2] = molecular target: GABA-A receptor; anion channel; experiment: Binding affinity to Wistar rat benzodiazepine receptor; type: protein-complex assay
# Summary of the method: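 Rat (male Wistar, 180-200 g) whole-brain membranes without cerebellum in 0.05 M Tris/HCl pH 7.7. Bound ligand separated on filters and counted by scintillation. IC50 from 6-10 concentrations, Ki by Cheng-Prusoff, at least four repeats averaged.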
# Mus musculus [3] = experiment: Anxiolytic activity in NMRI BR mice after ip administration by PTZ test; type: functional
# Summary of the method: (§1)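 Male mice (NMRI BR at elbion, three per dose; CF-1 at NIH, up to five) given compound or vehicle i.p. at 30, 100, 300 mg/kg, 30 min and 4 h pretreatment. PTZ 85 mg/kg s.c. into neck, then 30 min observation for first generalized clonic seizure with loss of righting reflex.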
# Mus musculus [4] = experiment: Neurotoxicological activity in NMRI BR mice after ip administration by rotarod test; type: functional
# Summary of the method: (§2)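 Male mice (CF-1 at NIH; NMRI BR at elbion), trained beforehand, dosed i.p. Motor impairment was defined as failure to stay on a rod (6 rpm, 0.9 cm diameter) for 1 min in at least one of three trials. The same animals were tested at several times (≥3 doses, n = 8/group). TD50 at peak time by probit analysis.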
# [5] = molecular target: GABA-A receptor; anion channel (Rattus norvegicus) (UniProt O09028+P15431+P18506+P18508+P19969+P20236+P23574+P23576+P28471+P28473+P30191+P62813+P63079+P63138+Q91ZM7+Q9ES14); experiment: Inhibition of Wistar rat benzodiazepine receptor at 2 uM; type: protein-complex assay
# Rattus norvegicus [6] = experiment: Anxiolytic activity in rat after oral administration by PTZ test; type: functional
# Summary of the method: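 Rats dosed orally. PTZ 70 mg/kg given s.c., then 30 min observation for first generalized clonic seizure with loss of righting reflex. Protection was measured at several pretreatment times (n = 3-4), and the peak time was used for the dose-response.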
# Rattus norvegicus [7] = experiment: Anxiolytic activity in rat after oral administration by vogel conflict test; type: functional; settings: read-out: MED
# Summary of the method: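 Modified Vogel conflict test in rats after oral dosing. Water-deprived 24 h, trained to drink 5.0% glucose for 5 min, deprived a further 24 h. The 210 s test session had 30 s unpunished drinking, then 180 s with mild shock on touching the drinking tube. Punished and unpunished licks counted. Minimal effective dose reported.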
# Rattus norvegicus [8] = experiment: Neurotoxicological activity in rat after oral administration by rotarod test; type: functional
# Summary of the method: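 Trained male rats dosed orally. Motor impairment was defined as failure to stay on a rod (8 rpm, 6 cm diameter) for 1 min in at least one of three trials. The same animals were tested at several time points (≥3 dose groups, n = 8/group). TD50 at time of peak neurotoxicity by probit analysis.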
# Mus musculus [9] = experiment: Anxiolytic activity in CF1 mice after ip administration by PTZ test; type: functional; summary of the method: as §1
# Mus musculus [10] = experiment: Neurotoxicological activity in CF1 mice after ip administration by rotarod test; type: functional; summary of the method: as §2
# Cynomolgus monkey [11] = experiment: Plasma concentration in cynomolgus monkey at 5 mg/kg, po; type: ADME, organism-based, Macaca fascicularis; parameters: dose 5 mg/kg, route oral; settings: in vivo
# Cynomolgus monkey [12] = experiment: Plasma concentration in cynomolgus monkey at 30 mg/kg, po; type: ADME, organism-based, Macaca fascicularis; parameters: dose 30 mg/kg, route oral; settings: in vivo
SMILES,logP [1],Ki [2],ED50 (Mus musculus [3]),TD50 (Mus musculus [4]),inhibition [5],ED50 (Rattus norvegicus [6]),minimal effective dose (Rattus norvegicus [7]),TD50 (Rattus norvegicus [8]),ED50 (Mus musculus [9]),TD50 (Mus musculus [10]),concentration (Cynomolgus monkey [11]),concentration (Cynomolgus monkey [12])
O=C1C=C(N2CCOCC2)C(=O)N1c1ccc(Cl)cc1,2.3,8.88 µM,120 mg/kg,> 300 mg/kg,–,–,–,–,–,–,–,–
Cc1ccc(N2CC(N3CCOCC3)=CC2=O)cc1,1.4,0.344 µM,89.3 mg/kg,100 mg/kg,–,–,–,–,–,–,–,–
O=c1cc(-c2ccccc2)[nH]n1-c1ccc(Cl)cc1,2.6,–,> 300 mg/kg,> 300 mg/kg,< 20%,–,–,–,–,–,–,–
O=C1N=C(N2CCOCC2)CN1c1ccc(Br)cc1,1.4,3.06 µM,21.8 mg/kg,345 mg/kg,–,27.7 mg/kg,100 mg/kg,473 mg/kg,–,–,–,–
O=C1C=C(c2ccc(Cl)cc2)C(=O)N1c1ccc(Cl)cc1,3,–,> 300 mg/kg,> 300 mg/kg,< 20%,–,–,–,–,–,–,–
Clc1ccc(-c2cnn(-c3ccccn3)c2)cc1,4.3,–,> 300 mg/kg,> 300 mg/kg,–,–,–,–,–,–,–,–
O=C1C=C(N2CCCCCC2)CN1c1ccc(Cl)cc1,3.4,0.44 µM,234 mg/kg,> 100 mg/kg,–,–,–,–,–,–,–,–
COC1(OC)C(N2CCOCC2)=NC(=O)N1c1ccc(Cl)cc1,1.7,–,> 100 mg/kg,> 30 mg/kg,< 20%,–,–,–,–,–,–,–
O=C1C=C(N2CCCC2)C(=O)N1c1ccc(Cl)cc1,3,3.26 µM,> 300 mg/kg,> 300 mg/kg,–,–,–,–,–,–,–,–
O=C1N=C(N2CCOCC2)CN1Cc1c(Cl)cccc1Cl,1.3,–,> 300 mg/kg,> 300 mg/kg,–,–,–,–,–,–,–,–
CN1CCN(C2=NC(=O)N(c3ccc(Cl)cc3)C2)CC1,2.2,–,> 300 mg/kg,> 100 mg/kg,< 20%,–,–,–,–,–,–,–
O=C1N=C(N2CCCCCC2)CN1c1ccc(Cl)cc1,–,11.6 µM,> 300 mg/kg,> 300 mg/kg,–,–,–,–,–,–,–,–
O=C1N=C(N2CCOCC2)CN1c1ccccc1,0.6,6.28 µM,121 mg/kg,> 300 mg/kg,–,–,–,–,–,–,–,–
CN(C1=NC(=O)N(c2ccc(Cl)cc2)C1)C1CCCCC1,2.7,–,> 300 mg/kg,> 300 mg/kg,–,–,–,–,–,–,–,–
O=C1C=C(N2CCOCC2)CN1c1ccc(F)cc1,–,0.494 µM,337 mg/kg,> 300 mg/kg,–,–,–,–,–,–,–,–
Clc1ccc(-c2noc(N3CCOCC3)n2)cc1,3.1,26.1 µM,> 300 mg/kg,> 300 mg/kg,–,–,–,–,–,–,–,–
O=c1oc(-c2ccccc2)nn1-c1ccc(Cl)cc1,2.6,–,> 300 mg/kg,> 300 mg/kg,< 20%,–,–,–,–,–,–,–
O=C1N=C(N2CCOCC2)CN1c1cccc(Cl)c1,1.3,–,> 300 mg/kg,> 300 mg/kg,< 20%,–,–,–,–,–,–,–
O=C1C=C(N2CCOCC2)C(=O)N1c1ccc(F)cc1,1.5,–,128 mg/kg,> 100 mg/kg,< 20%,–,–,–,–,–,–,–

SMILES,logP [1],Ki [2],ED50 (Mus musculus [3]),TD50 (Mus musculus [4]),inhibition [5],ED50 (Rattus norvegicus [6]),minimal effective dose (Rattus norvegicus [7]),TD50 (Rattus norvegicus [8]),ED50 (Mus musculus [9]),TD50 (Mus musculus [10]),concentration (Cynomolgus monkey [11]),concentration (Cynomolgus monkey [12])
O=c1cc(-c2ccccc2)on1-c1ccc(Cl)cc1,4.1,–,253 mg/kg,< 300 mg/kg,–,–,–,–,–,–,–,–
CN1C(=O)CN=C(c2ccccc2)c2cc(Cl)ccc21 [DIAZEPAM],–,–,0.4 mg/kg,2 mg/kg,–,6.3 mg/kg,1 mg/kg,13 mg/kg,–,–,–,–
O=C1C=C(N2CCCC2)CN1c1ccc(Cl)cc1,–,0.067 µM,> 300 mg/kg,> 300 mg/kg,–,> 200 mg/kg,–,–,–,–,–,–
O=C1N=C(N2CCOCC2)CN1Cc1ccccc1Cl,1,–,> 300 mg/kg,> 300 mg/kg,–,–,–,–,–,–,–,–
O=C1N=C(N2CCOCC2)CN1c1ccc(F)cc1,–,–,–,–,< 20%,34.1 mg/kg,–,> 60 mg/kg,35 mg/kg,> 500 mg/kg,–,–
O=C1N=C(N2CCOCC2)CN1Cc1ccccc1,0.5,–,> 300 mg/kg,> 300 mg/kg,< 20%,–,–,–,–,–,–,–
O=C1N=C(N2CCOCC2)CN1c1ccc(Cl)c(Cl)c1,1.9,–,> 300 mg/kg,> 300 mg/kg,< 20%,–,–,–,–,–,–,–
Cc1cccc(N2CC(N3CCOCC3)=CC2=O)c1,1.5,4.45 µM,62.3 mg/kg,< 100 mg/kg,–,–,–,–,–,–,–,–
O=C1N=C(N2CCCC2)CN1c1ccc(Cl)cc1,2,4.29 µM,> 300 mg/kg,> 300 mg/kg,–,14.2 mg/kg,3 mg/kg,> 500 mg/kg,–,–,–,–
O=C1C=C(N2CCCC2)C(=O)N1c1ccc(F)cc1,2.3,–,> 200 mg/kg,> 300 mg/kg,< 20%,–,–,–,–,–,–,–
Clc1ccc(-n2cnc(-c3ccccc3)c2)cc1,3.7,3.29 µM,> 300 mg/kg,> 300 mg/kg,–,–,–,–,–,–,–,–
O=C1N=C(N2CCCCCCC2)CN1c1ccc(Cl)cc1,2.7,–,> 300 mg/kg,> 300 mg/kg,–,–,–,–,–,–,–,–
CC(c1ccccc1)N1CC(N2CCOCC2)=NC1=O (configuration not stated),0.8,–,> 300 mg/kg,> 100 mg/kg,–,–,–,–,–,–,–,–
CN(C)C1=NC(=O)N(c2ccc(Cl)cc2)C1,1.6,–,> 300 mg/kg,> 300 mg/kg,< 20%,–,–,–,–,–,–,–
O=C1C=C(N2CCOCC2)CN1c1ccc(Cl)cc1,1.9,0.141 µM,10.9 mg/kg,97 mg/kg,–,–,10 mg/kg,> 500 mg/kg,–,60.9 mg/kg,–,–
O=C1C2C=Nc3ccccc3C2=NN1c1ccc(Cl)cc1 (configuration not stated) [CGS-9896],–,0.0024 µM,1.36 mg/kg,302 mg/kg,–,2.7 mg/kg,0.3 mg/kg,> 500 mg/kg,–,–,0.027 µM,–
O=C1N=C(N2CCOCC2)CN1c1ccc(I)cc1,1.7,–,–,–,–,50 mg/kg,–,> 50 mg/kg,43 mg/kg,> 300 mg/kg,–,–
O=C1N=C(N2CCOCC2)CN1c1ccc(Cl)cc1 [IMEPITOIN],1.5,4.35 µM,–,75.6 mg/kg,–,–,3 mg/kg,998 mg/kg,17.2 mg/kg,176 mg/kg,–,39 µM
O=C1C=C(N2CCOCC2)CN1c1ccc(F)c(Cl)c1,2.2,2.05 µM,22.3 mg/kg,< 100 mg/kg,–,–,–,–,–,–,–,–
